Test results reported in the M2OR odorant receptor database.

These compounds were tested against T1, OR5B17 (Homo sapiens) (UniProt Q8NGF7). Conditions: stereoisomer not certain.
T1 sequence (whole entry): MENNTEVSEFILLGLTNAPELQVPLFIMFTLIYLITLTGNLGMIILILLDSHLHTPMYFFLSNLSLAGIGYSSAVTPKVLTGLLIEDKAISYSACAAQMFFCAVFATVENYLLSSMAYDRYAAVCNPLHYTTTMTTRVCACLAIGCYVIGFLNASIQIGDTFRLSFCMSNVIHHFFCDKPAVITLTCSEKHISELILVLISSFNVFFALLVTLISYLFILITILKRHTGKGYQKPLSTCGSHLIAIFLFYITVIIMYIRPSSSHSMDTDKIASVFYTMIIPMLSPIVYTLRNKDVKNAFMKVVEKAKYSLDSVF
Method in brief: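 Transient luciferase assays in mammalian cell lines were common, though methods varied by source. The values come from published papers and their supplementary material, with extra details from the original authors when needed. Responsive refers to a measured signal the original authors judged statistically different from baseline, and non-responsive (inactive) to the remainder.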

Compound	odorant receptor agonist call;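 also: active if original authors judged signal statistically different from baseline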
CCCCCC1C(=O)CCC1CC(=O)OC (stereo unspecified)	inactive
C=CCOC(=O)COCCC(C)C	inactive
CC(C)=CCCC(C)=CCO	inactive
Cc1ccc(C(C)C)cc1O	inactive
CCOC(=O)CC1(C)OCCO1	inactive
C=CC(C)(CCC=C(C)C)OC(C)=O (stereo unspecified)	inactive
OCc1ccccc1	inactive
CCCC(C)C(=O)OCC (stereo unspecified)	inactive
CCC=C(C)C(O)CCCCC (stereo unspecified)	inactive
C=CC(C)(O)CCC=C(C)CCC=C(C)C (stereo unspecified)	inactive
CCC(=O)C=CC1C(C)=CCCC1(C)C (stereo unspecified)	inactive
CC(=O)OCc1ccccc1	inactive
CC(C)(C)C1CCCCC1OCCCCO (stereo unspecified)	inactive
CCCCC1CCC(=O)O1 (stereo unspecified)	inactive
CCCCCC1COCCC1OC(C)=O (stereo unspecified)	inactive
CC(CC=O)c1ccc(C(C)(C)C)cc1 (stereo unspecified)	inactive
CC=CC(=O)C1C(C)=CCCC1(C)C (stereo unspecified)	inactive
CCc1ccc(CC(C)(C)C=O)cc1	active
CC(C)=CCCC(C)CC=O (stereo unspecified)	inactive
CC1=CCC2CC1C2(C)C (stereo unspecified)	inactive
COc1ccc(C)cc1	inactive
